# Measured values: ChEMBL document CHEMBL1159121, “Synthesis, in vitro structure-activity relationship, and in vivo studies of 2-arylthiazolidine-4-carboxylic acid amides as anticancer agents” (Bioorg Med Chem, 2010)
# Activity calls are given as the source filed them. No cut-off for these calls is given here.
# Tests used:
# SK-MEL-2 = assay: Growth inhibition of human SK-MEL-2 cells; assay type: functional
# NCI-H460 = assay: Growth inhibition of human NCI-H460 cells; assay type: functional; settings: for CC50: read-out: LC50 (the source's name)
# Mus musculus = assay: Toxicity in ip dosed athymic nude mouse assessed as body weight loss; assay type: organism-based; settings: in vivo
# Method in brief: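 Male athymic nude mice (4–5 weeks) given subcutaneous A375 cells in Matrigel (1:1). At about 150 mm3, near day 7, split into groups of n = 8. Dosed at 5 or 10 mg/kg in 80% Tween 80/20% Captex 200, injected once daily for 22 days. Vehicle (intraperitoneal) and DTIC 60 mg/kg controls. Body weight and activity monitored throughout.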
# BT-549 = assay: Growth inhibition of human BT549 cells; assay type: functional; settings: for CC50: read-out: LC50 (the source's name)
# A-375 [1] = assay: Inhibition of human A375 cells colony formation at 100 uM after 7 days by colony-formation assay; assay type: functional, cell-based
# A-375 [2] = assay: Antitumor activity against human A375 cells xenografted in athymic nude mouse assessed as tumor growth inhibition at 60 mg/kg, ip once daily administered 7 days after inoculation for 22 days; assay type: functional; parameters: scale not given: the % may be the effect or the level left; settings: route intraperitoneal
# Method in brief: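 Male athymic nude mice, 4–5 weeks old, injected subcutaneously in the right flank with A375 cells (5 × 10^7/mL, 100 μL, 1:1 Matrigel). Grouped at about 150 mm3 (~day 7), n = 8. DTIC in saline given ip once daily. Caliper volume a×b²×0.5 measured twice weekly; % reduction 100×[(T–T0)/(C–C0)] at day 22. Body weight monitored.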
# LNCaP = assay: Cell cycle arrest in human LNCAP cells by assessed as increase in accumulation at subG1 phase […] by flow cytometry; assay type: functional, cell-based
# KM12 = assay: Growth inhibition of human KM12 cells; assay type: functional
# SR = assay: Growth inhibition of human SR cells; assay type: functional; settings: for CC50: read-out: LC50 (the source's name)
# HCT-15 = assay: Growth inhibition of human HCT15 cells; assay type: functional; settings: for CC50: read-out: LC50 (the source's name)
# SN12C = assay: Growth inhibition of human SN12C cells; assay type: functional; settings: for CC50: read-out: LC50 (the source's name)
# SW-620 = assay: Growth inhibition of human SW620 cells; assay type: functional; settings: for CC50: read-out: LC50 (the source's name)
# M14 = assay: Growth inhibition of human M14 cells; assay type: functional; settings: for CC50: read-out: LC50 (the source's name)
# K562 = assay: Growth inhibition of human K562 cells; assay type: functional
# SF-295 = assay: Growth inhibition of human SF295 cells; assay type: functional; settings: for CC50: read-out: LC50 (the source's name)
# A-375 [3] = assay: Antitumor activity against human A375 cells xenografted in athymic nude mouse assessed as tumor growth inhibition at 5 mg/kg, ip once daily administered 7 days after inoculation for 22 days; assay type: functional; parameters: scale not given: the % may be the effect or the level left; settings: route intraperitoneal
# Method in brief: (§1)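 Male athymic nude mice, 4–5 weeks old, received 2.5 × 10^6 A375 cells (FBS-free DMEM mixed 1:1 with Matrigel) subcutaneously in the right dorsal flank. At about 150 mm3 (~day 7), mice were grouped by tumor size (n = 8). Drug in 80% Tween 80/20% Captex 200 was injected daily, with vehicle controls i.p. Calipers twice weekly (a×b²×0.5); % reduction at day 22 = 100×[(T–T0)/(C–C0)]. Body weight tracked.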
# A-375 [4] = assay: Antitumor activity against human A375 cells xenografted in athymic nude mouse assessed as tumor growth inhibition at 10 mg/kg, ip once daily administered 7 days after inoculation for 22 days; assay type: functional; parameters: scale not given: the % may be the effect or the level left; settings: route intraperitoneal; method in brief: as §1
# A549 = assay: Growth inhibition of human A549 cells; assay type: functional
# [5] = Toxicity in mouse assessed as maximum tolerated dose; assay type: organism-based; settings: in vivo
# Method in brief: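 Tolerability was determined in ICR mice, with the compound formulated in a co-solvent of 80% Tween 80 and 20% Captex 200.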
# T47D = assay: Growth inhibition of human T47D cells; assay type: functional
# A-375 [6] = assay: Inhibition of human A375 cells colony formation at 2 uM after 7 days by colony-formation assay; assay type: functional, cell-based
# SF-268 = assay: Growth inhibition of human SF268 cells; assay type: functional; settings: for CC50: read-out: LC50 (the source's name)
# [7] = Antiproliferative activity against mouse B16-F1 cells after 48 hrs by SRB assay; assay type: functional, cell-based; settings: B16-F1, 48 h
# Method in brief: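 Melanoma lines and control fibroblasts grown at 37 °C, 5% CO2, then exposed to a wide concentration range for 48 h in round-bottom 96-well plates. Fixed with 10% TCA, stained with SRB, protein read at 560 nm. IC50 (50% growth inhibition versus untreated) obtained by nonlinear regression.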
# NCI-H522 = assay: Growth inhibition of human NCI-H522 cells; assay type: functional; settings: for CC50: read-out: LC50 (the source's name)
# UACC-257 = assay: Growth inhibition of human UACC257 cells; assay type: functional; settings: for CC50: read-out: LC50 (the source's name)
# A-375 [8] = assay: Inhibition of human A375 cells colony formation at 20 uM after 7 days by colony-formation assay; assay type: functional; settings: A-375, 168 h
# OVCAR-3 = assay: Growth inhibition of human OVCAR-3 cells; assay type: functional; settings: for CC50: read-out: LC50 (the source's name)
# MDA-MB-468 = assay: Growth inhibition of human MDA-MB-468 cells; assay type: functional
# Malme-3M = assay: Growth inhibition of human MALME-3M cells; assay type: functional
# MCF7 = assay: Growth inhibition of human MCF7 cells; assay type: functional
# PC-3 = assay: Antiproliferative activity against human PC3 cells after 96 hrs by SRB assay; assay type: functional, cell-based; settings: PC-3, 96 h
# [9] = Selectivity ratio of IC50 for human fibroblasts to IC50 for human melanoma cells; assay type: ADME; settings: human fibroblasts and human melanoma cells, read-out: Ratio IC50
# HOP-92 = assay: Growth inhibition of human HOP92 cells; assay type: functional
# DU-145 = assay: Antiproliferative activity against human DU145 cells after 96 hrs by SRB assay; assay type: functional, cell-based; settings: DU-145, 96 h
# Method in brief: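 Prostate lines in RPMI1640/10% FBS; RH7777 in DMEM/10% FBS. Cells TCA-fixed, stained with 0.4% SRB, absorbance read at 540 nm. IC50 from nonlinear regression of % survival against concentration.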
# [10] = read-out: LC50 (the source's name)
smiles,measurement,setting,value
CCCCCCCCCCCCCCCCNC(=O)[C@@H]1CSC(c2ccc(NC(C)=O)cc2)N1 (mixture of isomers),GI50,SK-MEL-2,250 nM
same,TGI,SK-MEL-2,540 nM
same,CC50,SK-MEL-2; [10],1750 nM
same,GI50,NCI-H460,190 nM
same,TGI,NCI-H460,390 nM
same,CC50,NCI-H460,790 nM
same,Activity,Mus musculus,Non-toxic
same,GI50,BT-549,180 nM
same,TGI,BT-549,330 nM
same,CC50,BT-549,630 nM
same,Activity,A-375 [1],Active
same,Activity,A-375 [2],42%
same,Activity,LNCaP,Dose-dependent effect
same,GI50,KM12,180 nM
same,TGI,KM12,330 nM
same,CC50,KM12; [10],580 nM
same,GI50,SR,160 nM
same,TGI,SR,350 nM
same,CC50,SR,810 nM
same,GI50,HCT-15,1000 nM
same,TGI,HCT-15,3220 nM
same,CC50,HCT-15,11900 nM
same,GI50,SN12C,350 nM
same,TGI,SN12C,510 nM
same,CC50,SN12C,740 nM
same,GI50,SW-620,210 nM
same,TGI,SW-620,430 nM
same,CC50,SW-620,890 nM
same,GI50,M14,170 nM
same,TGI,M14,330 nM
same,CC50,M14,620 nM
same,GI50,K562,210 nM
same,TGI,K562,430 nM
same,CC50,K562; [10],900 nM
same,GI50,SF-295,280 nM
same,TGI,SF-295,1060 nM
same,CC50,SF-295,4090 nM
same,Activity,A-375 [3],25%
same,Activity,A-375 [4],62%
same,GI50,A549,360 nM
same,TGI,A549,1350 nM
same,CC50,A549; [10],5280 nM
same,MTD,[5],42 mg/kg
same,GI50,T47D,240 nM
same,TGI,T47D,530 nM
same,CC50,T47D; [10],2300 nM
same,Activity,A-375 [6],Active
same,GI50,SF-268,160 nM
same,TGI,SF-268,310 nM
same,CC50,SF-268,600 nM
same,IC50,[7],2200 nM
same,GI50,NCI-H522,3810 nM
same,TGI,NCI-H522,20700 nM
same,CC50,NCI-H522,> 100000 nM
same,GI50,UACC-257,1480 nM
same,TGI,UACC-257,3160 nM
same,CC50,UACC-257,6710 nM
same,inhibition at 20 µM,A-375 [8],75%
same,GI50,OVCAR-3,220 nM
same,TGI,OVCAR-3,420 nM
same,CC50,OVCAR-3,790 nM
same,GI50,MDA-MB-468,220 nM
same,TGI,MDA-MB-468,510 nM
same,CC50,MDA-MB-468; [10],1540 nM
same,GI50,Malme-3M,320 nM
same,TGI,Malme-3M,1110 nM
same,CC50,Malme-3M; [10],3950 nM
same,GI50,MCF7,190 nM
same,TGI,MCF7,380 nM
same,CC50,MCF7; [10],800 nM
CCCCCCCCCCCCCCCCCCNC(=O)[C@@H]1CSC(c2ccccc2)N1 (mixture of isomers),GI50,NCI-H460,1410 nM
same,TGI,NCI-H460,2980 nM
same,CC50,NCI-H460,6310 nM
same,GI50,BT-549,840 nM
same,TGI,BT-549,2060 nM
same,CC50,BT-549,4540 nM
same,GI50,SR,490 nM
same,TGI,SR,1790 nM
same,CC50,SR,6790 nM
same,GI50,HCT-15,10900 nM
same,TGI,HCT-15,22700 nM
same,CC50,HCT-15,47700 nM
same,IC50,PC-3,10000 nM
same,GI50,SN12C,1940 nM
same,TGI,SN12C,3350 nM
same,CC50,SN12C,5790 nM
same,selectivity ratio,[9],2.6
same,GI50,SW-620,1180 nM
same,TGI,SW-620,2400 nM
same,CC50,SW-620,4900 nM
same,GI50,M14,1440 nM
same,TGI,M14,2750 nM
same,CC50,M14,5240 nM
same,GI50,SF-295,4370 nM
same,TGI,SF-295,15900 nM
same,CC50,SF-295,74700 nM
same,GI50,HOP-92,2060 nM
same,TGI,HOP-92,4120 nM
same,CC50,HOP-92; [10],8270 nM
same,IC50,DU-145,10800 nM
same,GI50,SF-268,1200 nM
same,TGI,SF-268,2570 nM
same,CC50,SF-268,5530 nM
same,IC50,[7],15500 nM
same,GI50,NCI-H522,3520 nM
same,TGI,NCI-H522,12300 nM
same,CC50,NCI-H522,> 100000 nM
same,GI50,UACC-257,2130 nM
same,TGI,UACC-257,4230 nM
same,CC50,UACC-257,8400 nM
same,GI50,OVCAR-3,4270 nM
same,TGI,OVCAR-3,16200 nM
same,CC50,OVCAR-3,80200 nM
